Published values of several laboratories.
Protocols differ between the studies behind these lines.
Observed: DPPH scavenging

Compound | technique | time | notes | IC50
CCOC(=O)C1=C(CSC2=NCCS2)NC(=O)NC1c1ccc(OC)cc1 (centres unmarked) | – | – | – | 139 µM
O=C(O[C@@H]1COC(=O)c2cc(O)c(O)c(O)c2-c2c(cc(O)c(O)c2O)C(=O)O[C@H]1[C@@H]1OC(=O)c2cc(O)c(O)c(O)c2-c2c(O)c(O)c(O)c3c2C(=O)O[C@H]1[C@@H]3O)c1cc(O)c(O)c(O)c1 | absorbance | – | – | 5.37 µg/mL
CCCCCC1NCCc2cc(O)c(O)cc21 (centres unmarked) | absorbance | 30 min | dark | 63 µM
Cc1ccc(NC(=O)CSc2nc3ccccc3cc2C=Nn2c(S)nnc2-c2ccccc2)cc1 | – | – | – | 120 µM
C=C(C)[C@@H]1CC[C@]2(C)CC[C@]3(C)[C@H](CC[C@@H]4[C@@]5(C)CC[C@H](O)C(C)(C)[C@@H]5CC[C@]43C)[C@@H]12 | absorbance | – | – | 18.6 µg/mL
CCCCCCCCCCCCCCCCCCc1ccc(O)cc1 | – | – | – | 204 µM
CCCCCCCCCCC1NCCc2cc(O)c(O)cc21 (centres unmarked) | absorbance | 30 min | dark | 60.7 µM
O=c1c(O)c(-c2ccc(O)c(O)c2)oc2cc(O)cc(O)c12 | – | – | – | 18.6 µM
O=C1O[C@H]([C@@H](O)CO)C(O)=C1O | absorbance | 30 min | dark | 30.8 µM
O=C1O[C@H]([C@@H](O)CO)C(O)=C1O | – | – | – | 9.1 µg/mL
CCOC(=O)C1=C(CCl)NC(=O)NC1c1cccc(Cl)c1 (centres unmarked) | – | – | – | 104 µM
COc1cc(C2NCCc3cc(O)c(O)cc32)cc(OC)c1O (centres unmarked) | absorbance | 30 min | dark | 11.2 µM
CCOC(=O)C1=C(CCl)NC(=O)NC1c1cccc(F)c1 (centres unmarked) | – | – | – | 179 µM
COc1cccc(C2NCCc3cc(O)c(O)cc32)c1O (centres unmarked) | absorbance | 30 min | dark | 6.49 µM
CCOC(=O)C1=C(CCl)NC(=O)NC1c1cccc(OC)c1 (centres unmarked) | – | – | – | 86.7 µM
CCCCCCCCCCCCCCCC1NCCc2cc(O)c(O)cc21 (centres unmarked) | absorbance | 30 min | dark | 37.3 µM
CCOC(=O)C1=C(CCl)NC(=O)NC1c1ccccc1 (centres unmarked) | – | – | – | 207 µM
O=C1O[C@H]([C@@H](O)CO)C(O)=C1O | absorbance | 30 min | – | 90.1 µM
CCOC(=O)C1=C(CSC2=NCCS2)NC(=O)NC1c1ccc(F)cc1F (centres unmarked) | – | – | – | 137 µM
Cc1ccccc1NC(=O)CSc1nc2ccccc2cc1C=Nn1c(S)nnc1-c1ccccc1 | – | – | – | 131 µM
